ChEMBL document CHEMBL1134377, “New synthesis of benzo-delta-carbolines, cryptolepines, and their salts: in vitro cytotoxic, antiplasmodial, and antitrypanosomal activities of delta-carbolines, benzo-delta-carbolines, and cryptolepines” (J Med Chem, 2001)
Structures can show the parent of a compound that is named as a salt.

Experiments:
Plasmodium falciparum [1] = test: Antiplasmodial activity against chloroquine-resistant Plasmodium falciparum K1; type: functional, organism-based
Outline: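 K1 strain kept in continuous culture on human erythrocytes. Asynchronous cultures (1% parasitemia, 1% final hematocrit) exposed to serial dilutions of drug (DMSO stocks; final DMSO ≤0.2%) for 24 h at 37 °C. 0.5 µCi [3H]hypoxanthine per well was then added for a further 24 h. Inhibition is incorporation versus untreated controls on the same plate. IC50 taken from concentration-response curves, mean ± SD of several independent experiments.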

Trypanosoma cruzi [2] = test: Index of selectivity was determined in Trypanosoma cruzi; type: functional
Outline: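 Ratio of IC50 on L6 cells to IC50 on intracellular amastigote proliferation of T. cruzi.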

L6 = test: In vitro cytotoxicity against L6 cells; type: functional, cell-based, Rattus norvegicus
Trypanosoma cruzi [3] = test: Antitrypanosomal activity against Trypanosoma cruzi amastigotes; type: functional, organism-based
Trypanosoma cruzi [4] = test: Antitrypanosomal activity against Trypanosoma cruzi epimastigotes; type: functional, organism-based
Plasmodium falciparum [5] = test: Selectivity index against Plasmodium falciparum; type: functional
Trypanosoma cruzi [6] = test: Antitrypanosomal activity against (Trypanosoma cruzi) trypomastigotes (concentration of compound tested on trypomastigote motility); type: functional, organism-based
Outline: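 Tulahuen LacZ clone 4 trypomastigotes harvested from infected murine L6 muscle cell cultures; 2-fold drug dilutions from 200 to 1.5 µM, 48 h; motility scored by microscopy; value is concentration with no detectable motility effect, mean of 2 independent experiments.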

[7] = In vitro cell survival assay on cancer KB cell lines; type: functional, cell-based, Homo sapiens
Outline: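 KB oral epidermoid carcinoma cells in MEM with 10% FCS, 25 000 cells/well; serial dilutions (DMSO or water) added at plating; 3 days at 37 °C, 5% CO2; viability by neutral red uptake 8-16 h, SDS lysis, absorbance 540 nm.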

[8] = In vitro cytotoxicity against L6 cells

Structure (SMILES)	IC50 (Plasmodium falciparum [1]; Plasmodium falciparum) [µM]	IS (Trypanosoma cruzi [2])	IC50 (L6; Rattus norvegicus, L6) [µM]	IC50 (Trypanosoma cruzi [3]; Trypanosoma cruzi) [µM]	IC50 (Trypanosoma cruzi [4]; Trypanosoma cruzi) [µM]	IS (Plasmodium falciparum [5])	IC50 (Trypanosoma cruzi [6]; Trypanosoma cruzi) [µM]	IC50 ([7]; Homo sapiens, KB) [µM]	IC50 ([7]; kb) [µM]	IC50 [8] [µM]	IC50 (Plasmodium falciparum [1]) [µM]	IC50 (L6; l6) [µM]	IC50 (Trypanosoma cruzi [3]) [µM]	IC50 (Trypanosoma cruzi [4]) [µM]	IC50 (Trypanosoma cruzi [6]) [µM]
c1csc(-c2cnc3c(c2)[nH]c2ccccc23)c1	16.8	6.4	54	8.4	6.8	3.2	200	–	–	–	–	–	–	–	–
C[n+]1c2ccccc2cc2[nH]c3ccccc3c21.O=S(=O)([O-])C(F)(F)F	0.33	64.8	8.1	0.125	1.3	24.5	50	–	–	–	–	–	–	–	–
CC(C)c1c2nc3ccccc3c-2n(C)c2ccccc12	2.2	–	23.8	–	–	10.6	–	6.5	–	–	–	–	–	–	–
Cc1c2nc3ccccc3c-2n(C)c2ccccc12	0.101	–	3.7	–	–	41.9	–	0.53	–	–	–	–	–	–	–
CCc1c2nc3ccccc3c-2[nH]c2ccccc12	30.9	3.8	21.5	5.7	2.8	0.7	6.25	40	–	–	–	–	–	–	–
CC(C)c1c2ccccc2[n+](C)c2c1[nH]c1ccccc12.O=S(=O)([O-])C(F)(F)F	1.3	4.6	15.1	3.3	0.73	12.6	12.5	–	6.4	–	–	–	–	–	–
Cc1c2ccccc2[n+](C)c2c1[nH]c1ccccc12	–	–	–	–	–	–	–	0.42	–	–	–	–	–	–	–
Cc1c2nc3ccccc3c-2[nH]c2ccccc12	74.6	4	18.9	4.7	3.9	0.25	25	40	–	–	–	–	–	–	–
c1ccc2nc(-c3cc[nH]c4c5ccccc5nc3-4)ccc2c1	16.3	6.5	41.6	6.4	26.4	2.6	100	–	–	–	–	–	–	–	–
CCc1c2ccccc2[n+](C)c2c1[nH]c1ccccc12	–	–	–	–	–	–	–	1.5	–	–	–	–	–	–	–
c1ccc(-c2cc[nH]c3c4ccccc4nc2-3)cc1	38.5	1.2	14.3	11.9	11.1	0.4	25	–	–	–	–	–	–	–	–
c1ccc2c(c1)[nH]c1cccnc12	104	9.7	229	23.5	23.2	2.2	100	–	–	–	–	–	–	–	–
c1ccc(-c2c[nH]c3c4ccccc4nc-3c2-c2ccccc2)cc1	259	>1.5	> 156	108	> 312	>0.6	100	–	–	–	–	–	–	–	–
Oc1ccc2[nH]c3cccnc3c2c1	56.5	1.9	235	122	129	4.2	200	–	–	–	–	–	–	–	–
Cc1c2ccccc2[n+](C)c2c1[nH]c1ccccc12.O=S(=O)([O-])C(F)(F)F	0.062	18.9	1.4	0.074	0.3	22.5	12.5	–	0.57	–	–	–	–	–	–
Cc1cc[nH]c2c3ccccc3nc1-2	45.6	7.9	82.4	10.4	6.6	1.8	100	–	–	–	–	–	–	–	–
Clc1c2nc3ccccc3c-2[nH]c2ccccc12	74.6	6.4	–	6.7	6.3	1.7	50	–	–	43.2	–	–	–	–	–
c1csc(-c2ccnc3c2[nH]c2ccccc23)c1	14.8	1	1.8	1.8	11.2	0.12	200	–	–	–	–	–	–	–	–
Cc1c(-c2ccccc2)c[nH]c2c3ccccc3nc1-2	23.6	11.2	21.3	1.9	2.3	0.9	6.25	–	–	–	–	–	–	–	–
c1ccc(-c2cc[nH]c3c4ccccc4nc2-3)nc1	33.1	4	75.1	18.8	58.4	2.3	25	–	–	–	–	–	–	–	–

Structure (SMILES)	IC50 (Plasmodium falciparum [1]; Plasmodium falciparum) [µM]	IS (Trypanosoma cruzi [2])	IC50 (L6; Rattus norvegicus, L6) [µM]	IC50 (Trypanosoma cruzi [3]; Trypanosoma cruzi) [µM]	IC50 (Trypanosoma cruzi [4]; Trypanosoma cruzi) [µM]	IS (Plasmodium falciparum [5])	IC50 (Trypanosoma cruzi [6]; Trypanosoma cruzi) [µM]	IC50 ([7]; Homo sapiens, KB) [µM]	IC50 ([7]; kb) [µM]	IC50 [8] [µM]	IC50 (Plasmodium falciparum [1]) [µM]	IC50 (L6; l6) [µM]	IC50 (Trypanosoma cruzi [3]) [µM]	IC50 (Trypanosoma cruzi [4]) [µM]	IC50 (Trypanosoma cruzi [6]) [µM]
c1ccc(-c2c3nc4ccccc4c-3[nH]c3ccccc23)cc1	–	–	–	–	–	–	–	> 100	–	–	–	–	–	–	–
CC(C)c1c2ccccc2[n+](C)c2c1[nH]c1ccccc12	–	–	–	–	–	–	–	9.25	–	–	–	–	–	–	–
C[n+]1cccc2[nH]c3ccccc3c21.[Cl-]	1.6	>1	> 230	192	428	> 138	200	–	–	–	–	–	–	–	–
Cn1cccc2nc3ccccc3c1-2	2.2	>1	> 220	258	> 550	>100	200	–	–	–	–	–	–	–	–
Nc1ccccc1-c1c[nH]c2c3ccccc3nc-2c1	29.3	1.3	14.3	11.2	10.4	0.5	50	–	–	–	–	–	–	–	–
c1ccc(-c2c[nH]c3c4ccccc4nc-3c2)nc1	22.1	9.8	204	20.8	49.8	9.2	50	–	–	–	–	–	–	–	–
Cn1c2c3ccccc3nc-2c(-c2ccccc2)c2ccccc21	1.1	16.6	5.5	0.34	0.23	5.5	1.5	0.75	–	–	–	–	–	–	–
c1ccc(-c2c[nH]c3c4ccccc4nc-3c2)cc1	129	4.3	37.2	8.6	–	0.3	200	–	–	–	–	–	–	–	–
CCc1cc[nH]c2c3ccccc3nc1-2	66.8	3.7	44.9	12.2	21.4	0.7	50	–	–	–	–	–	–	–	–
Nc1ccccc1-c1cc[nH]c2c3ccccc3nc1-2	23.9	0.9	16.2	18.9	34.4	0.7	50	–	–	–	–	–	–	–	–
CC(C)c1c2nc3ccccc3c-2[nH]c2ccccc12	–	–	–	–	–	–	–	57	–	–	–	–	–	–	–
O=C(c1c2nc3ccccc3c-2[nH]c2ccccc12)c1c2nc3ccccc3c-2[nH]c2ccccc12	6.4	2.7	15.2	5.7	> 200	2.4	100	–	–	–	–	–	–	–	–
CCc1c2ccccc2[n+](C)c2c1[nH]c1ccccc12.O=S(=O)([O-])C(F)(F)F	0.48	17.4	6.8	0.39	0.34	14.1	50	–	–	–	–	–	–	–	–
C[n+]1cccc2[nH]c3ccccc3c21.O=S(=O)([O-])C(F)(F)F	–	>1	–	–	–	>100	–	–	–	–	1.5	> 150	199	> 300	100
CCc1c2nc3ccccc3c-2n(C)c2ccccc12	1.1	33	5.9	0.18	3.2	5.5	6.25	0.7	–	–	–	–	–	–	–
c1ccc2nc(-c3c[nH]c4c5ccccc5nc-4c3)ccc2c1	14.2	6.9	22.7	3.3	18.6	1.6	–	–	–	–	–	–	–	–	–
C[n+]1c2ccccc2c(-c2ccccc2)c2[nH]c3ccccc3c21.O=S(=O)([O-])C(F)(F)F	1.1	7.7	6.8	0.88	0.54	6.2	12.5	–	–	–	–	–	–	–	–
C[n+]1c2ccccc2cc2[n-]c3ccccc3c21 [CRYPTOLEPINE HYDROCHLORIDE]	–	–	–	–	–	–	–	–	1.75	–	–	–	–	–	–
C[n+]1c2ccccc2cc2[n-]c3ccccc3c21 [CRYPTOLEPINE]	–	–	–	–	–	–	–	1.5	–	–	–	–	–	–	–
c1ccc2nc3c(cc2c1)[nH]c1ccccc13 [QUINDOLINE]	36.2	3.4	48.6	14.2	8.7	1.3	50	45	–	–	–	–	–	–	–
